Drawing on ChEMBL document CHEMBL4152204, “Discovery of N-hydroxy-3-alkoxybenzamides as direct acid sphingomyelinase inhibitors using a ligand-based pharmacophore model” (Eur J Med Chem, 2018), this text covers Activity, inhibition and viability for one molecule.

Experiment [1] relates to NIH3T3. In words: Cytoprotective activity against UV-induced apoptosis in mouse NIH/3T3 cells assessed as necrotic cells at 40 uM preincubated for 20 hrs followed by UV irradiation for 5 mins and measured after 24 hrs by flow cytometric analysis (reference value: 1.5%). It counts as functional. (In general: Flow cytometry measures light scatter and fluorescence of single cells or particles in a stream.)

In experiment [2] the target is T1, Sphingomyelin phosphodiesterase (Mus musculus) (UniProt Q04519).
T1 sequence (whole entry): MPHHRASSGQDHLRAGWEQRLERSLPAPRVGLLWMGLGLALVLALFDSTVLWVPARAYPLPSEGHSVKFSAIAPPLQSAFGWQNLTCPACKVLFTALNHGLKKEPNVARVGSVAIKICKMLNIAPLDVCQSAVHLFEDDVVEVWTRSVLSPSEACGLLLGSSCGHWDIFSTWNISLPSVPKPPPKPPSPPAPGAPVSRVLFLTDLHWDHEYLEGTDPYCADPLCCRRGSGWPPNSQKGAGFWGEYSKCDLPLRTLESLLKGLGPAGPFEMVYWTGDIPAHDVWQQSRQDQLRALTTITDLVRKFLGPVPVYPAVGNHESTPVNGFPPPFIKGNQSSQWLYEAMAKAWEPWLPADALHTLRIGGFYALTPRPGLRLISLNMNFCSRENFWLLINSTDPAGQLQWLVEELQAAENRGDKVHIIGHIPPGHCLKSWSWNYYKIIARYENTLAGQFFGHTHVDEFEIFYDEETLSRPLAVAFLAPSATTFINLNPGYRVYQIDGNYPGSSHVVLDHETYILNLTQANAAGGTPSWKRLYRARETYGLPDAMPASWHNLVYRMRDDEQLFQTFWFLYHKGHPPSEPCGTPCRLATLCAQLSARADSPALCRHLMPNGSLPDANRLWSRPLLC
As to the kind of experiment: Inhibition of acid sphingomyelinase in mouse NIH/3T3 cells assessed as increase in […] level at 10 uM after 20 hrs by LC-MS/MS analysis relative to control. Format: cell-based. On the set-up: scale not given: the % may be the effect or the level left. In short, it runs like this:
(§1)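 NIH3T3 cells in DMEM with 10% FBS, 37 °C, 5% CO₂; at 90% confluence given fresh medium plus inhibitor (5, 10, 20 µM) for 20 h; total ceramides and sphingomyelin quantified by LC-MS-MS versus untreated control; mean ± SD of three independent experiments, Student's t-test.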

The target of experiment [3] is T1, Sphingomyelin phosphodiesterase (Mus musculus). As to the kind of experiment: Inhibition of acid sphingomyelinase in mouse NIH/3T3 cells assessed as increase in […] level at 5 uM after 20 hrs by LC-MS/MS analysis relative to control. It counts as cell-based. Also noted: scale not given: the % may be the effect or the level left. In short, it runs like this:
as §1

The subject of experiment [4] is NIH3T3. As to the kind of experiment: Cytoprotective activity against UV-induced apoptosis in mouse NIH/3T3 cells assessed as early apoptotic cells at 20 uM preincubated for 20 hrs followed by UV irradiation for 5 mins and measured after 24 hrs by flow cytometric analysis (reference value: 79.5%). Format: functional.
The subject of experiment [5] is NIH3T3. In words: Cytoprotective activity against UV-induced apoptosis in mouse NIH/3T3 cells assessed as early apoptotic cells at 40 uM preincubated for 20 hrs followed by UV irradiation for 5 mins and measured after 24 hrs by flow cytometric analysis (reference value: 79.5%). It counts as functional.
Experiment [6] concerns the target T1, Sphingomyelin phosphodiesterase (Mus musculus). As to the kind of experiment: Inhibition of acid sphingomyelinase in mouse NIH/3T3 cells assessed as ceramide levels at 5 uM after 20 hrs by LC-MS/MS analysis relative to control. Format: cell-based. The essentials:
as §1

Experiment [7] relates to NIH3T3. As to the kind of experiment: Inhibition of LPS-induced IL-8 production in mouse NIH/3T3 cells at 2.5 uM preincubated for 20 hrs followed by LPS-stimulation and measured after 6 hrs by ELISA. Format: functional, cell-based. In short, it runs like this:
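NIH3T3 cells (DMEM, 10% FBS) seeded at 2*10⁵ per well overnight, inhibitor 20 h, then LPS to 50 ng/mL for a further 6 h; IL-6 or IL-8 measured by ELISA; compared with LPS-only and control groups.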
(In general: In an ELISA, binding on a coated surface is turned into a signal by an enzyme label.)

The target of experiment [8] is T1, Sphingomyelin phosphodiesterase (Mus musculus). As to the kind of experiment: Inhibition of acid sphingomyelinase in mouse NIH/3T3 cells assessed as increase in […] level at 20 uM after 20 hrs by LC-MS/MS analysis relative to control. It counts as cell-based. Also noted: scale not given: the % may be the effect or the level left. In short, it runs like this:
as §1

Experiment [9] relates to NIH3T3. As to the kind of experiment: Cytoprotective activity against UV-induced apoptosis in mouse NIH/3T3 cells assessed as viable cells at 60 uM preincubated for 20 hrs followed by UV irradiation for 5 mins and measured after 24 hrs by flow cytometric analysis (reference value: 12.6%). It counts as functional. The settings on record: NIH3T3, light or radiation study, read-out: Activity.

The source made the active and inactive calls. No cut-off for these calls is given here.

What is called inhibition is the change of the read-out against control, counted positive when it falls. As for `CCCCCCCCCCOc1cc(C(=O)NO)ccc1OC`, the Activity came out at 0.1% in [1]; 36.4% in experiment [2]; 31.9% in experiment [3]; 36.8% in experiment [4]; 41.1% in experiment [5]; 37.5% in [8]. Besides, in experiment [6], the inhibition was determined as 26.1%. In addition, the inhibition entry in experiment [7] was “inactive”. Moreover, in experiment [9], the viability at 60 µM was determined as 36.2%.
